Reference: ChEMBL document CHEMBL4346686, “Discovery and biological evaluation of novel androgen receptor antagonist for castration-resistant prostate cancer” (Eur J Med Chem, 2019)

Key:
VCaP = experiment: Antitumor activity against human VCaP cells xenografted in BALB/c nude mouse assessed as inhibition of tumor growth at 30 mg/kg, po qd administered for 40 days relative to control; type: functional
Outline: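 Male BALB/c nude mice, 5 weeks old, s.c. 1 × 10^7 VCaP cells in DMEM/Matrigel (1:1). Castrated under Nembutal at 150–200 mm3 and randomized (n = 8–10). Once tumors regrew to 200–350 mm3, oral 30 mg/kg qd for 40 days. TGI = [1 − (T − T0)/(C − C0)] × 100 from mean tumor volumes on first and last treatment days.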

CWR22R = experiment: Antiproliferative activity against human 22Rv1 cells assessed as reduction in cell viability incubated for 6 days by CCK8 assay; type: functional, cell-based; settings: 22Rv1, 144 h
Outline: (§1)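 Cells seeded (2×10^4 per well for VCaP, 1–3×10^3 for the others) and compound added after 24 h as a 9-point, 3-fold serial dilution. Exposure 6 days, then CCK-8 for 1–4 h and absorbance at 450 nm. IC50 from curve fit, mean of at least two independent experiments run in duplicate.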

PC-3 = experiment: Antiproliferative activity against human PC3 cells assessed as reduction in cell viability incubated for 6 days by CCK8 assay; type: functional, cell-based; settings: PC-3, 144 h; outline: as §1
[1] = Antiproliferative activity against human LNCaP-AR cells assessed as reduction in cell viability incubated for 6 days by CCK8 assay; type: functional, cell-based; settings: 144 h; outline: as §1
[2] = Toxicity in BALB/c nude mouse xenografted with human VCaP cells assessed as weight loss at 30 mg/kg, po qd administered for 40 days relative to control; type: organism-based; settings: in vivo, 960 h
L02 = experiment: Antiproliferative activity against human L02 cells assessed as reduction in cell viability incubated for 6 days by CCK8 assay; type: cell-based; settings: L02, 144 h; outline: as §1

IC50 (PC-3): > 30 µM
SMILES: CNC(=O)c1ccc(N2C(=S)N(c3ccc(C#N)c(C(F)(F)F)c3)C(=O)C2(C)C)cc1F [ENZALUTAMIDE]
TGI (VCaP): 43% | IC50 (CWR22R): > 30 µM | IC50 [1]: 0.19 µM | Activity [2]: Non-Toxic | IC50 (L02): 17.1 µM
